Eight compounds from ChEMBL document CHEMBL2440012, “Design, synthesis and anticonvulsant properties of new N-Mannich bases derived from 3-phenylpyrrolidine-2,5-diones” (Bioorg Med Chem, 2013) can be followed below.

Data set [1] concerns Mus musculus. The experiment in a line: Anticonvulsant activity in ip dosed albino CF1 mouse assessed as protection against maximal electroshock-induced seizures in half or more animals measured after 4 hrs. Type of data set: functional. The conditions noted are these: read-out: MED. In outline: (§1)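 Male CF-1 mice given ip suspension in 0.5% methylcellulose/water at 30, 100 and 300 mg/kg; MES, scPTZ (pentylenetetrazole 85 mg/kg sc, CD97 dose for clonic seizures ≥5 s) and rotarod (inability to hold balance 1 min in each of three trials) assessed at 0.5 and 4 h; value is minimum dose active in half or more animals.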
On the technique in general: Protection in the maximal electroshock model is a classic sign of anticonvulsant action.

Data set [2] relates to Rattus norvegicus. The data set can be described thus: Anticonvulsant activity in albino Sprague-Dawley rat assessed as protection against maximal electroshock-induced seizures at 30 mg/kg, po measured after 1 hr. The data set is classed as functional. In outline: (§2)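 Male Sprague-Dawley rats, four per group, dosed p.o. at 30 mg/kg in 0.5% methylcellulose/water suspension; MES test at 0.25, 0.5, 1, 2 and 4 h, motor impairment examined in parallel; number of rats out of four protected.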

Data set [3] has as its system Mus musculus. The data set can be described thus: Anticonvulsant activity in albino CF1 mouse assessed as protection against subcutaneous pentylenetetrazole-induced convulsion at 300 mg/kg, ip measured after 4 hrs. The data set is classed as functional, organism-based. More on the design: dose 300 mg/kg. In short, it runs like this:
as §1

Data set [4] deals with Mus musculus. The data set can be described thus: Anticonvulsant activity in albino CF1 mouse assessed as protection against subcutaneous pentylenetetrazole-induced convulsion at 300 mg/kg, ip measured after 0.5 hrs. The data set is classed as functional, organism-based. More on the design: dose 300 mg/kg. In short, it runs like this:
as §1

Data set [5] has as its system Rattus norvegicus. The experiment in a line: Anticonvulsant activity in albino Sprague-Dawley rat assessed as protection against maximal electroshock-induced seizures at 30 mg/kg, po measured after 0.5 hr. The data set is classed as functional. In short, it runs like this:
as §2

Data set [6] relates to Mus musculus. The data set can be described thus: Neurotoxicity in albino CF1 mouse assessed as minimum motor impairment at 300 mg/kg, ip measured after 4 hrs by rotorod test. The conditions noted are these: in vivo. Type of data set: toxicity, organism-based. Details: dose 300 mg/kg, route intraperitoneal. In short, it runs like this: as §1
A general note: Falling from the rotarod earlier than controls is read as motor impairment.

The test system of data set [7] is Rattus norvegicus. The data set can be described thus: Anticonvulsant activity in albino Sprague-Dawley rat assessed as protection against maximal electroshock-induced seizures at 30 mg/kg, po measured after 2 hrs. The data set is classed as functional. In outline:
as §2

Data set [8] relates to Rattus norvegicus. The experiment in a line: Anticonvulsant activity in albino Sprague-Dawley rat assessed as protection against maximal electroshock-induced seizures at 30 mg/kg, po measured after 4 hrs. Type of data set: functional. In outline: as §2
Data set [9] concerns Mus musculus. The experiment in a line: Anticonvulsant activity in ip dosed albino CF1 mouse assessed as protection against maximal electroshock-induced seizures in half or more animals measured after 0.5 hr. Type of data set: functional. The conditions noted are these: read-out: MED. In short, it runs like this:
as §1

The test system of data set [10] is Rattus norvegicus. The data set can be described thus: Anticonvulsant activity in albino Sprague-Dawley rat assessed as protection against maximal electroshock-induced seizures at 30 mg/kg, po measured after 0.25 hr. The data set is classed as functional. In short, it runs like this: as §2
The subject of data set [11] is Mus musculus. The experiment in a line: Neurotoxicity in ip dosed albino CF1 mouse assessed as minimum motor impairment in half or more animals measured after 0.5 hrs by rotorod test. Type of data set: toxicity, organism-based. The conditions noted are these: in vivo. In short, it runs like this:
as §1

The subject of data set [12] is Mus musculus. The data set can be described thus: Anticonvulsant activity in albino CF1 mouse assessed as assessed as protection against 6 Hz psychomotor seizure at 100 mg/kg, ip after 2 hrs by minimal clonic seizure test. Type of data set: functional. The conditions noted are these: route intraperitoneal. In outline:
(§3)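 Male CF-1 mice, groups of four, dosed ip in 0.5% methylcellulose/water suspension, then challenged by 6-Hz corneal stimulation at 32 mA (0.2 ms pulses, 3 s, constant current) at 0.25, 0.5, 1, 2 or 4 h; count of mice out of four protected from stunned posture/clonic seizure.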

Data set [13] deals with Mus musculus. The experiment in a line: Anticonvulsant activity in albino CF1 mouse assessed as assessed as protection against 6 Hz psychomotor seizure at 100 mg/kg, ip after 0.5 hr by minimal clonic seizure test. Type of data set: functional. The conditions noted are these: route intraperitoneal. In short, it runs like this:
as §3

Data set [14] concerns Mus musculus. The data set can be described thus: Neurotoxicity in albino CF1 mouse assessed as minimum motor impairment at 300 mg/kg, ip measured after 0.5 hr by rotorod test. The data set is classed as toxicity, organism-based. More on the design: dose 300 mg/kg, route intraperitoneal. The conditions noted are these: in vivo. In short, it runs like this:
as §1

The test system of data set [15] is Mus musculus. The data set can be described thus: Anticonvulsant activity in albino CF1 mouse assessed as assessed as protection against 6 Hz psychomotor seizure at 100 mg/kg, ip after 1 hr by minimal clonic seizure test. Type of data set: functional. The conditions noted are these: route intraperitoneal. In short, it runs like this: as §3
Data set [16] relates to Mus musculus. The data set can be described thus: Anticonvulsant activity in albino CF1 mouse assessed as assessed as protection against 6 Hz psychomotor seizure at 100 mg/kg, ip after 0.25 hr by minimal clonic seizure test. Type of data set: functional. The conditions noted are these: route intraperitoneal. In outline:
as §3

In data set [17] the test system is Mus musculus. The data set can be described thus: Anticonvulsant activity in albino CF1 mouse assessed as protection against maximal electroshock-induced seizures at 300 mg/kg, ip measured after 0.5 hr. Type of data set: functional, organism-based. More on the design: dose 300 mg/kg. In short, it runs like this:
as §1

Data set [18] deals with Mus musculus. The experiment in a line: Anticonvulsant activity in albino CF1 mouse assessed as assessed as protection against 6 Hz psychomotor seizure at 100 mg/kg, ip after 4 hrs by minimal clonic seizure test. The data set is classed as functional. The conditions noted are these: route intraperitoneal. In outline:
as §3

Data set [19] deals with Mus musculus. The experiment in a line: Neurotoxicity in ip dosed albino CF1 mouse assessed as minimum motor impairment in half or more animals measured after 4 hrs by rotorod test. The data set is classed as toxicity, organism-based. The conditions noted are these: in vivo. In short, it runs like this:
as §1

The subject of data set [20] is Mus musculus. The data set can be described thus: Anticonvulsant activity in albino CF1 mouse assessed as protection against maximal electroshock-induced seizures at 300 mg/kg, ip measured after 4 hrs. Type of data set: functional, organism-based. More on the design: dose 300 mg/kg. In short, it runs like this:
as §1

Calls of active or inactive are those of the source. The rule behind the calls is not given here.

In the case of `O=C1CC(c2cccc(Cl)c2)C(=O)N1CN1CCOCC1` (racemic), the minimal effective dose in the data set on Mus musculus [1] and in the data set on Mus musculus [9] was 100 mg/kg in each case. Besides, the Activity in the data set on Rattus norvegicus [2] is 50%; with Rattus norvegicus [5], 50%; in the data set with Mus musculus [6], “Non-toxic”; in the data set with Rattus norvegicus [7], 50%; in the data set on Rattus norvegicus [8] it was 50%. The result with Mus musculus [3], with Mus musculus [4] and in the data set with Rattus norvegicus [10] was inactive. Moreover, the MED with Mus musculus [11] is 300 mg/kg.

Consider `O=C1CC(c2ccc(Cl)cc2)C(=O)N1CN1CCC(Cc2ccccc2)CC1` (racemic), for which the minimal effective dose with Mus musculus [1] is 100 mg/kg. For the same compound, the Activity was 75% in the data set on Mus musculus [12]; 0% in the data set on Mus musculus [13]; “Non-toxic” in the data set on Mus musculus [6]; “Non-toxic” with Mus musculus [14]; 0% in the data set on Mus musculus [15]; 0% in the data set on Mus musculus [16]. In the data set with Mus musculus [18], the Activity is 25%. For the same compound, the result with Mus musculus [3], in the data set with Mus musculus [4] and in the data set with Mus musculus [17] was inactive.

Consider `O=C1CC(c2cccc(Cl)c2)C(=O)N1CN1CCN(c2cccc(C(F)(F)F)c2)CC1` (racemic), for which the minimal effective dose with Mus musculus [1] and in the data set with Mus musculus [9] was 100 mg/kg throughout. In addition, the result with Mus musculus [3] and in the data set on Mus musculus [4] was inactive. The MED with Mus musculus [19] and with Mus musculus [11] was 300 mg/kg each time.

In the case of `COc1ccccc1N1CCN(CN2C(=O)CC(c3cccc(Cl)c3)C2=O)CC1` (racemic), the outcome with Mus musculus [3], with Mus musculus [20], with Mus musculus [4] and in the data set on Mus musculus [17] was inactive. Moreover, the MED with Mus musculus [19] and with Mus musculus [11] was 300 mg/kg in each case.

Regarding `O=C1CC(c2ccc(Cl)cc2)C(=O)N1CN1CCN(c2ccccc2Cl)CC1` (racemic), the result with Mus musculus [3], with Mus musculus [20], in the data set with Mus musculus [4] and in the data set with Mus musculus [17] was inactive. In addition, the MED with Mus musculus [19] and in the data set on Mus musculus [11] was 300 mg/kg in each case.

In the case of `O=C1CC(c2ccc(Cl)cc2)C(=O)N1CN1CCN(c2cccc(Cl)c2)CC1` (racemic), in the data set with Mus musculus [1], the minimal effective dose worked out at 100 mg/kg. For the same compound, the outcome with Mus musculus [3], in the data set on Mus musculus [4] and with Mus musculus [17] was inactive. Besides, the MED in the data set on Mus musculus [19] and with Mus musculus [11] was 300 mg/kg in each case.

Consider `O=C1CC(c2ccccc2)C(=O)N1CN1CCC(Cc2ccccc2)CC1` (racemic), for which the minimal effective dose in the data set on Mus musculus [1] turned out to be 300 mg/kg; in the data set on Mus musculus [9], 100 mg/kg. Moreover, the Activity in the data set on Mus musculus [12] was 25%; with Mus musculus [13] it was 0%; in the data set on Mus musculus [6], “Non-toxic”; in the data set on Mus musculus [14] it was “Non-toxic”; with Mus musculus [15], 25%; with Mus musculus [16] it was 0%. Moreover, the Activity with Mus musculus [18] was 0%. Further, the result in the data set with Mus musculus [3] and with Mus musculus [4] was inactive.

Turning to `O=C1CC(c2ccccc2Cl)C(=O)N1CN1CCN(c2cccc(Cl)c2)CC1` (racemic), the minimal effective dose in the data set on Mus musculus [1] was determined as 100 mg/kg. The result in the data set on Mus musculus [3], in the data set on Mus musculus [4] and with Mus musculus [17] was inactive. The figures for the MED in the data set on Mus musculus [19] and with Mus musculus [11] were 300 mg/kg and 100 mg/kg, respectively.
